Activity calls are given as the source filed them. The rule behind the calls is not given here.
How the values were obtained:
[1] = organism: Cavia porcellus; experiment: Intrinsic activity at muscarinic M2 receptor in guinea pig left atrium after 45 mins relative to bethanechol; assay type: tissue-based; settings: Cardiac atrium
In short: (§1)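 Guinea pig left atrium (M2) and ileum (M3) preparations. Intrinsic activity is the ratio of the compound's maximum response to the maximum response of bethanechol in that tissue. The pD2 is the −log of the agonist concentration giving 50% of the maximum response attainable in the tissue.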

[2] = Antagonist activity at muscarinic M4 receptor in guinea pig lung strips assessed as dissociation constant after 45 mins; assay type: functional, Cavia porcellus
In short: (§2)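 Isolated guinea pig tissues: left atrium (M2), ileum (M3) and lung strips (putative M4). Antagonist dissociation constants were calculated by the Furchgott method and reported as pKB, as mean ± SEM of four to six independent experiments. Agonist reference for the tissue responses was bethanechol.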

[3] = Antagonist activity at muscarinic M2 receptor in guinea pig left atrium assessed as dissociation constant after 45 mins; assay type: functional, Cavia porcellus, Cardiac atrium; in short: as §2
[4] = organism: Cavia porcellus; experiment: Intrinsic activity at muscarinic M3 receptor in guinea pig ileum after 45 mins relative to bethanechol; assay type: tissue-based; in short: as §1
[5] = target: T1, Muscarinic acetylcholine receptor M5 (Homo sapiens, UniProt P08912); experiment: Displacement of [3H]N-methylscopolamine from human muscarinic M5 receptor expressed in CHO cells after 120 mins by scintillation counting; assay type: cell-based
T1 sequence (P08912 whole entry): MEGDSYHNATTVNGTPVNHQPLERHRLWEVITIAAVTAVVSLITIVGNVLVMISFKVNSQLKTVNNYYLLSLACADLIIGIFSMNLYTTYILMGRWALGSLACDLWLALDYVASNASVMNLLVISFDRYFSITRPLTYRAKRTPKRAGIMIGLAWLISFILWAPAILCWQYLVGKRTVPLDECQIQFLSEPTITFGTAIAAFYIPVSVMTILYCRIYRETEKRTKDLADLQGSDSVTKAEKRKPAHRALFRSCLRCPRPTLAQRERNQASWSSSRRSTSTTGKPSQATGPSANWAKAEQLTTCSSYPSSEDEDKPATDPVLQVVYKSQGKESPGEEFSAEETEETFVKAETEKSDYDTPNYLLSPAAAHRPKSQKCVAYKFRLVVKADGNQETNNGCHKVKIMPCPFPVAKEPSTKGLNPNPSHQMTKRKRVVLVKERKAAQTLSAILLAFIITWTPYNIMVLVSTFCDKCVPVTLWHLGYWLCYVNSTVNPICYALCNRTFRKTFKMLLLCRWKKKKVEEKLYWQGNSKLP

[6] = target: T2, Muscarinic acetylcholine receptor M2 (Homo sapiens, UniProt P08172); experiment: Displacement of [3H]N-methylscopolamine from human muscarinic M2 receptor expressed in CHO cells after 120 mins by scintillation counting; assay type: cell-based
T2 sequence (P08172 whole entry): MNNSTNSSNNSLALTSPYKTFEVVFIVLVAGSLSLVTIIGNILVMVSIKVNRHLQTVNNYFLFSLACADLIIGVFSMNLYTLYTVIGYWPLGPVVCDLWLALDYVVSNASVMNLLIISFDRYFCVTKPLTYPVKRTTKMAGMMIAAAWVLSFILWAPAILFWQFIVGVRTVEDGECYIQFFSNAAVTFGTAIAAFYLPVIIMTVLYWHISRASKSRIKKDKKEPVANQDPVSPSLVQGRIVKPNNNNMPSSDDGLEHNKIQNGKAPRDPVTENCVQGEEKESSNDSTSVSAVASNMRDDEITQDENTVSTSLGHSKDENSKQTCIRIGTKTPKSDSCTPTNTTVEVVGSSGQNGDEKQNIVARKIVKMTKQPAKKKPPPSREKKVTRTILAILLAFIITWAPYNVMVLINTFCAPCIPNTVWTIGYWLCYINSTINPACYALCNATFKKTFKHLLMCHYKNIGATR

[7] = target: T3, Muscarinic acetylcholine receptor M4 (Homo sapiens, UniProt P08173); experiment: Displacement of [3H]N-methylscopolamine from human muscarinic M4 receptor expressed in CHO cells after 120 mins by scintillation counting; assay type: cell-based
T3 sequence (P08173 whole entry): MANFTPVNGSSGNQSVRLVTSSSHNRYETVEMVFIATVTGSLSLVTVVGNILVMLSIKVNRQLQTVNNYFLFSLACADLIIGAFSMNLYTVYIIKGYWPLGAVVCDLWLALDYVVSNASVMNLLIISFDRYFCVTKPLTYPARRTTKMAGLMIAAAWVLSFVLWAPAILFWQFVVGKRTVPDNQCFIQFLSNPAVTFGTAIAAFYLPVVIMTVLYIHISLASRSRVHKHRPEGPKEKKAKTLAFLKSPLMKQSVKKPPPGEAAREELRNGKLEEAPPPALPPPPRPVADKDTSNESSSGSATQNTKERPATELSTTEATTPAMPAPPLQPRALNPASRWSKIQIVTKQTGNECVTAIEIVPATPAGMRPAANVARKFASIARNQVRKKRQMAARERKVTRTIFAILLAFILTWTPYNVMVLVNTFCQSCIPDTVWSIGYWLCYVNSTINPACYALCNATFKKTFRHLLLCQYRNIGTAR

[8] = Antagonist activity at muscarinic M3 receptor in guinea pig ileum assessed as dissociation constant after 45 mins; assay type: functional, Cavia porcellus; in short: as §2
[9] = tested on: Rattus norvegicus; experiment: Cardiovascular toxicity in anaesthetized Wistar rat assessed as changes in mean arterial pressure at 1 ug/kg, iv; assay type: organism-based, Artery; settings: in vivo, 0.001 mg/kg
[10] = tested on: Rattus norvegicus; experiment: Reduction in volume induced contraction of iv dosed anaesthetized Wistar rat urinary bladder assessed as inhibition of VIBC amplitudes relative to untreated control; assay type: functional
[11] = tested on: Rattus norvegicus; experiment: Cardiovascular toxicity in anaesthetized Wistar rat assessed as changes in heart rate at 1 ug/kg, iv; assay type: organism-based; settings: in vivo, 0.001 mg/kg
[12] = tested on: Rattus norvegicus; experiment: Reduction in volume induced contraction of iv dosed anaesthetized Wistar rat urinary bladder assessed as inhibition of AUC peaks from saline baseline; assay type: functional; settings: read-out: ID50 (the source's name)
[13] = Antagonist activity at muscarinic M1 receptor in rabbit vas deferens assessed as dissociation constant after 45 mins; assay type: functional, Oryctolagus cuniculus
[14] = Agonist potency at muscarinic M3 receptor in guinea pig ileum after 45 mins; assay type: functional, Cavia porcellus
In short: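 Isolated guinea pig ileum (M3) functional assay. pD2 is the −log of the agonist concentration giving 50% of the maximum response attainable in that tissue. Intrinsic activity is the ratio of the agonist's maximum response to that of bethanechol. Results are mean ± SEM of four to six independent experiments.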

[15] = organism: Cavia porcellus; experiment: Antagonist activity at muscarinic M4 receptor in guinea pig lung strips up to 10 uM after 45 mins; assay type: functional
In short: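 Guinea pig lung strips (putative M4) were tested for agonist activity and then for antagonism at concentrations up to 10 μM. Dissociation constants (pKB) were calculated by the Furchgott method from four to six independent experiments.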

[16] = Agonist potency at muscarinic M2 receptor in guinea pig left atrium after 45 mins; assay type: functional, Cavia porcellus, Cardiac atrium
[17] = organism: Cavia porcellus

| SMILES | Intrinsic activity [1] | pKb [2] | pKb [3] | Intrinsic activity [4] | Ki [5] [µM] | Ki [6] [µM] | Ki [7] [µM] | pKb [8] | further results |
| --- | --- | --- | --- | --- | --- | --- | --- | --- | --- |
| CN(C)C[C@H]1COCC(c2ccccc2)(c2ccccc2)O1.O=C(O)C(=O)O | 0 | 6.94 | 7.63 | 0 | 0.00182 | 0.00977 |  |  |  |
| C[N+](C)(C)C[C@@H]1COC[C@H](c2ccccc2)O1.[I-] (relative stereo) | 0 | 5.24 | 5.56 | 0 |  |  | 12.3 |  |  |
| CN(C)CC1COCC(c2ccccc2)(c2ccccc2)O1.O=C(O)C(=O)O (racemic) | 0 | 7.02 | 6.95 | 0 | 0.00537 | 0.0166 |  | 8.24 | Activity [9]: -18%; Imax [10]: 72%; Activity [11]: 4%; ED50 [12]: 0.134 mg/kg; pKb [13]: 7.86 |
| CCN(CC)CC#CCOC(=O)C(O)(c1ccccc1)C1CCCCC1 (stereo not given) [OXYBUTYNIN] | 0 |  |  | 0 |  |  |  |  | Activity [9]: 20%; Imax [10]: 75%; Activity [11]: 7%; ED50 [12]: 0.347 mg/kg |
| C[C@H]1COC[C@@H](C[N+](C)(C)C)O1.[I-] | 1 |  |  | 1 |  |  |  |  | pD2 [14]: 7.34 |
| C[N+](C)(C)C[C@@H]1COC[C@@H](C(c2ccccc2)c2ccccc2)O1 (relative stereo) |  |  |  |  | 31.6 | 79.4 | 17 |  |  |
| C[N+](C)(C)C[C@@H]1COCC(c2ccccc2)(c2ccccc2)O1.[I-] | 0 | 6.62 | 6.67 | 0 | 0.107 | 0.0331 |  |  |  |
| C[N+](C)(C)CC1COCC(c2ccccc2)(c2ccccc2)O1.[I-] (racemic) | 0 | 7.77 | 8.21 | 0 | 0.00437 | 0.00575 |  | 8.34 |  |
| CN(C)C[C@@H]1COC(c2ccccc2)(c2ccccc2)O1.O=C(O)C(=O)O |  |  | 7.11 |  |  |  |  | 6.38 |  |
| CN(C)C[C@@H]1COCC(c2ccccc2)(c2ccccc2)O1.O=C(O)C(=O)O | 0 |  | 7 | 0 | 0.0813 | 0.0955 |  |  |  |
| COc1ccccc1CNCCCCCCNCCCCCCCCNCCCCCCNCc1ccccc1OC [METHOCTRAMINE] |  | 7.6 | 7.8 |  |  |  |  | 6.3 |  |
| C[N+]1(C)CCC(OC(=O)C(c2ccccc2)c2ccccc2)CC1.[I-] [4-DAMP] |  | 9.4 | 8 |  |  |  |  | 9.02 |  |
| CC[C@@H]1COC[C@@H](C[N+](C)(C)C)O1.[I-] (relative stereo) | 0.7 |  |  | 1 | > 100 | 18.2 | > 100 |  | Activity [15]: inactive; pD2 [16]: 5.45; pD2 [14]: 5.19; pD2 [17]: inactive |
| CC[C@H]1COC[C@@H](C[N+](C)(C)C)O1.[I-] (relative stereo) | 1 |  |  | 1 | 26.3 | 6.31 | 25.1 |  | Activity [15]: inactive; pD2 [16]: 5.62; pD2 [14]: 4.82; pD2 [17]: inactive |
| C[N+](C)(C)C[C@H]1COCC(c2ccccc2)(c2ccccc2)O1.[I-] | 0 | 6.7 | 7.31 | 0 | 0.0017 | 0.00282 |  | 8.52 | Activity [9]: -12%; Imax [10]: 96%; Activity [11]: 5%; ED50 [12]: 0.201 mg/kg; pKb [13]: 8.86 |
| C[N+](C)(C)C[C@@H]1COC[C@H](C(c2ccccc2)c2ccccc2)O1 (relative stereo) |  |  |  |  | 7.59 | 28.2 | 11.2 |  |  |
| C[N+](C)(C)C[C@@H]1COC[C@@H](c2ccccc2)O1.[I-] (relative stereo) | 0 | <5 | 5.14 | 0 |  |  | 29.5 | <5 |  |

— ChEMBL document CHEMBL2040723, “1,4-dioxane, a suitable scaffold for the development of novel M₃ muscarinic receptor antagonists” (J Med Chem, 2012)
